This is a sample that favours compounds with a hit; in the whole collection about 5.7% have one here.
CSC inhib: cancer stem cell inhibition. inhibition, % at 7.5 µM. cancer stem cell-like cells viability, luminescence. hit rate 1.1% among 300,000. AID 2717; in the data active means inhibition above about 75%; inconclusive means no clear call, values can overlap the other calls; tested in HMLE shEcad cells
T cruzi repl: blocks replication of Trypanosoma cruzi | inhibition, % (test concentration not listed) | T. cruzi beta-gal in NIH3T3, luminescence, 90 h | hit rate 1.4% among 300,000;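 active means mean inhibition across valid replicates above about 55%, limit read from the data; inconclusive means mean below that limit but half or more replicates reach it; inactive means mean below it, under half of replicates reach it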;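 further: signal also drops with host cell toxicity which is not excluded here; 0% = plate median of DMSO wells and 100% = zero luminescence signal; higher percent means less beta-gal luminescence so fewer parasites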
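Incubation – ≥90 h infection period, 3 h prior cell attachment · System – NIH/3T3 fibroblasts plus reporter T. cruzi · Doses – compound pinned at 50 nL/well, DMSO · Read-out basis – percent inhibition of parasite-derived β-gal signal · Signal – luminescent β-galactosidase signal after 60 min lysis · Also added – 5000 T. cruzi trypomastigotes/well · Medium – Low-serum DMEM with 2% FBS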
Mdm2 MdmX PPI: disrupts the human Mdm2-MdmX interaction; O15151+Q00987; SaOS-2 split-luciferase Mdm2/MdmX complementation, luminescence; inhibition, % at 8 µM; hit rate 3% among 330,000; AID 485346;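 active means inhibition of at least 50% at 8 µM in the primary screen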
Calb FLC: C. albicans growth modulation with fluconazole; growth inhibition, % (test concentration not listed); C. albicans CaCi-2 (fluconazole-resistant clinical isolate) + fluconazole, Alamar Blue growth, 48 h; hit rate 0.57% among 300,000;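 active means growth inhibition above about 58% in most replicates, limit read from the data, passing the limit was not always enough; inconclusive means exactly half the replicates above a set limit; inactive means most replicates below a set limit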;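 further: all wells also contain fluconazole at 8 µg/ml as a sub-toxic cotreatment; 0% = median of DMSO wells and 100% = median of geldanamycin control wells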
SKKanGAS inh: inhibitors of SKKanGAS S. pyogenes growth in kanamycin (SK-promoter or general growth effect); hit rate 1.3% among 300,000; inhibition, % at 7.5 µM; BacTiter-Glo, 6 h;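 active means mean replicate score, as percent of positive control median, at least 50; inconclusive means mean below 50 but one replicate at or above 50; inactive means mean and every replicate below 50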;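 further: strain carries kanamycin resistance gene driven by streptokinase promoter and grows in 40 µg/ml kanamycin; loss of luminescence reflects streptokinase promoter inhibition or plain growth inhibition; 0% = median of DMSO wells and 100% = positive control at its reference dose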
Beta apoptosis: beta cell apoptosis inhibition | INS-1E cytokine-induced death, ATP luminescence, 48 h; percent of positive-control rescue, neutral wells zero | protection from apoptosis, % (test concentration not listed) | hit rate 0.8% among 300,000 | AID 435005;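 active means Every replicate reaches about 75%, or at least half do and their mean reaches it too, limit read from the data; inconclusive means At least half of replicates reach the limit but their mean does not; inactive means Under half of replicates reach the limit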;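 further: 0% = cytokine-treated negative control wells and 100% = positive control rescue; higher means more ATP so stronger rescue from cytokine killing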
* marks the source's active call; other numbers are inactive results; ? = inconclusive; . = no result shown; + = active, no number.

SMILES | CSC inhib | T cruzi repl | Mdm2 MdmX PPI | Calb FLC | SKKanGAS inh | Beta apoptosis
CCOC(=O)c1c(NC(=O)CSc2c[nH]c3ccccc23)sc2c1CCCC2 | 55 | 30 | 45 | 3 | 24 | 5
Cc1ccc(O)c(C(=O)CC(=O)c2ccccc2Cl)c1 | 6 | 12 | 5 | 108* | 81* | 19
O=C(O)C(c1ccccc1)N1C(=O)/C(=C\c2ccc(-c3ccc(Br)cc3)o2)SC1=S (configuration not stated) | . | 6 | 9 | 47 | 109* | .
Cc1ccc(C)c(N(CC(=O)NC2CCCC2)C(=O)CCC(=O)Nc2cc(C)on2)c1 | -9 | -3 | 7 | 4 | -2 | -3
CC(=O)Nc1cccc(NC(=O)Cc2nc(-c3ccccc3)sc2-c2ccc(C)cc2)c1 | 12 | 42 | 10 | -22 | 11 | 2
CC1CCCN(C(=O)Cc2cn(Cc3cccc(Cl)c3)c3ccccc23)C1 (configuration not stated) | 21 | 55* | 19 | -6 | 6 | 1
COc1ccc(OC)c(/C=N/NC(=O)c2[nH]nc3c2CCc2ccccc2-3)c1 | -4 | 3 | -18 | -14 | -17 | 0
CCOc1ccc(CN(C)C(=O)CCNC(=O)c2ccco2)cc1 | -5 | . | 1 | . | . | -7
CCCCN(CCCC)C(=O)c1cc(Cl)ccc1[N+](=O)[O-] | -3 | -18 | -1 | 1 | 0 | 7
CC(C)/C=C(/C(=O)c1ccc(Cl)cc1Cl)n1cncn1 | 20 | 26 | 15 | -8 | 7 | -14
O=C(NC1=C(Nc2ccc(Cl)cc2)C(=O)c2ccccc2C1=O)c1ccccc1 | 42 | 5 | 22 | 3 | 42 | 117*
CN1C/C(=C/c2ccsc2)C(=O)/C(=C/c2ccsc2)C1 | 10 | 56* | 2 | 7 | 7 | 1
Fc1ccccc1CNc1ccc(Cl)c(Cl)c1 | 3 | 15 | 2 | 5 | 56* | -8
C(=N\Nc1nc2ccccc2[nH]1)/c1ccccc1 | -4 | -4 | -37 | -4 | 15 | 12
O=C(OC[C@H]1O[C@@H](OC(=O)c2cc(O)c(O)c(OC(=O)c3cc(O)c(O)c(O)c3)c2)[C@H](OC(=O)c2cc(O)c(O)c(OC(=O)c3cc(O)c(O)c(O)c3)c2)[C@@H](OC(=O)c2cc(O)c(O)c(OC(=O)c3cc(O)c(O)c(O)c3)c2)[C@@H]1OC(=O)c1cc(O)c(O)c(OC(=O)c2cc(O)c(O)c(O)c2)c1)c1cc(O)c(O)c(OC(=O)c2cc(O)c(O)c(O)c2)c1 | 90* | . | . | . | . | 12
C/C(=N\NC(=O)c1nnn(-c2nonc2N)c1-c1cccs1)c1ccc(O)cc1 | -4 | -9 | -5 | 1 | -2 | -3
CC(C)(C)c1ccc(S(=O)(=O)/N=C2\C=C(NS(=O)(=O)c3ccccc3)C(=O)c3ccccc32)cc1 | -23 | -6 | 34 | -3 | 94* | -2
O=C(NNC(=S)NC(=O)c1ccc(Br)cc1)c1ccc([N+](=O)[O-])cc1 | 8 | 17 | 31 | 87* | 100* | 2
O=C(CN1C2=NCCCN2c2ccccc21)c1ccc([N+](=O)[O-])cc1 | -16 | 59* | -21 | -8 | -11 | 59
CCN(CC)c1ccc(NC(=O)c2ccccc2Br)cc1S(=O)(=O)Nc1ccccc1OC | 3 | 39 | -6 | -20 | 4 | 33
COc1ccc(COC(=O)CNC(=O)C2CCCCC2)cc1F | -11 | . | -12 | . | . | -3
CC/C(=N/NC(=O)c1ccccc1O)c1c(C)[nH]n(-c2ccccc2)c1=O | 81* | -11 | 17 | 101* | 95* | 36
C(=N\Nc1nc(Nc2ccccc2)nc(N2CCCCC2)n1)/c1ccco1 | -3 | 16 | 24 | 25 | 81* | 18
Cn1c(Oc2ccccc2NCc2cc(Br)ccc2O)cc(=O)n(C)c1=O | 16 | -4 | 14 | -2 | 59* | 10
C=CCc1cc(Cl)ccc1OCCNCCOC | 18 | 10 | -22 | -25 | -2 | -8
SMILES | CSC inhib | T cruzi repl | Mdm2 MdmX PPI | Calb FLC | SKKanGAS inh | Beta apoptosis
O=C(/C=C/c1ccc(OC2CSC2)cc1)c1ccccc1 | -2 | 14 | -97 | 11 | 8 | 2
CCSc1nc2sc3c(c2c(=O)[nH]1)CC(C)(CC)OC3 (configuration not stated) | -2 | -8 | 24 | -23 | 0 | -3
O=c1c2cn[nH]c2nc(SCc2ccccc2F)n1-c1ccc(Br)cc1 | 105* | -1 | 28 | 34 | 5 | 7
CCOC(=O)C1=C(COC(=O)c2cc(Br)c(Br)s2)NC(=O)NC1C (configuration not stated) | -5 | -9 | -24 | -1 | 10 | -2
CCCCN(C)Cc1c(C)[nH]c2c(Cl)cccc2c1=O | . | 60* | 14 | 3 | 1 | .
Cc1cccc(SCC(=O)Nc2ccc3c(c2)OCCO3)c1 | 2 | -2 | -5 | -15 | -3 | 10
C[C@@H](NC(=O)c1nc[nH]c1C(=O)N[C@@H](Cc1ccccc1)C(=O)OC(C)(C)C)c1ccccc1 | 48 | 15 | 27 | -1 | 84* | -1
CCCc1nc2ccccc2c(C(=O)OCC(=O)N2CCc3ccccc32)c1CC | 83* | 58* | 10 | 10 | 23 | -9
Cc1ccc(-n2cc3c(-c4cccc(Br)c4)nnc(C)c3n2)cc1 | 25 | 39 | -7 | 26 | 64* | 2
CCN(CC)CCN(C(=O)C1=COCCO1)c1nc2ccc(C)cc2s1 | 2 | 59* | 18 | 5 | 2 | -5
O=C(Nc1ccc(Cl)cc1Cl)c1ccc(-c2ccccc2)cc1 | -6 | -9 | -20 | 7 | 3 | -2
COc1ccc(CN2CCN(C(=O)C3CCC(CNS(=O)(=O)c4ccccc4)CC3)CC2)c(OC)c1OC (configuration not stated) | -3 | 58* | 36 | -1 | -6 | 10
O=c1c2ccccc2ncn1CCOCCOc1ccc([N+](=O)[O-])cc1 | 4 | 0 | 22 | -14 | -2 | 3
O=c1c2c(nc3n1CCCCC3)-c1ccccc1CC21CCCC1 | 93* | 26 | -12 | -20 | 34 | -6
CCCCSCCCNC(=O)c1ccc(CS(=O)(=O)c2ccccc2OC)o1 | -9 | 6 | 1 | -3 | 6 | 2
CCN1CCCc2cc(CN(CCN3CCOCC3)C(=S)Nc3cccc(C)c3)ccc21 | -10 | 61* | 19 | 0 | -1 | -3
Cc1ccc(NNC(=O)c2cc(C(C)(C)C)nn2Cc2ccccc2)cc1 | 93* | 26 | 17 | 1 | 60* | 7
O=C(NCCCl)Nc1cccc(Br)c1 | -3 | 7 | 13 | -5 | -17 | -7
COc1cccc(CC2(CO)CCCN(Cc3cc4ccccc4[nH]3)C2)c1 (configuration not stated) | -5 | 67* | 6 | -6 | 2 | -1
COc1cc(-c2noc(C)c2/C=C/c2ccc(C(=O)O)cc2)cc(OC)c1OC | 42 | -14 | -29 | -11 | 18 | -5
CCOc1ccc(NC(=O)Cn2c(=O)n(CCCC(=O)NC3CCN(Cc4ccccc4)CC3)c(=O)c3ccccc32)cc1 | -17 | 19 | 39 | -1 | 1 | 1
CC(Sc1n[nH]c(=O)n1Cc1ccccc1)C(=O)NCC1CCCO1 (configuration not stated) | . | . | 0 | . | . | .
